# Bioassay records (PubChem BioAssay)
# Pf Dd2 inh: blocks growth of Plasmodium falciparum Dd2 parasites; 2.3% of 94,000 active; activity change, % at 10 µM; P. falciparum Dd2 growth, SYBR Green, 72 h; hits give low values; AID 1159554; in the data active = activity change below about -80%; inconclusive = no clear call, values can overlap the other calls
# KDM4C inh: KDM4C (human) demethylase inhibition. inhibition, % at 12.5 µM. GST-KDM4C 2-372, H3K9me3 peptide, LANCE TR-FRET. Q9H3R0. 0.15% of 96,000 active. AID 720574;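 active = mean replicate inhibition above about 25%, with at least 55% of replicates also reaching it, limit read from the data, passing the limit was not always enough; inconclusive = only one of those two conditions met; inactive = neither condition met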
# Target sequence (Q9H3R0 2-372 limits assumed): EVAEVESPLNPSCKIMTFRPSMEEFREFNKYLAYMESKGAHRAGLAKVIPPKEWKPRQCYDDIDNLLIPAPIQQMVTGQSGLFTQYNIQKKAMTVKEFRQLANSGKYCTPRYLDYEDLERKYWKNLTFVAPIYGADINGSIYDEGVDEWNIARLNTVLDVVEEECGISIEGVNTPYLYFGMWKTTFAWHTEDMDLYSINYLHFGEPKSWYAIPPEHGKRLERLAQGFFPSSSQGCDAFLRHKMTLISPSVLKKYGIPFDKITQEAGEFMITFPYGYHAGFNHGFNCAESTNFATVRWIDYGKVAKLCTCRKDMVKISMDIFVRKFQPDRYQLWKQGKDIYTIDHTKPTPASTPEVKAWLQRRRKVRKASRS
#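 material = GST-tagged GASC-1 (JMJD2C) catalytic fragment, aa 2-372 | amount = enzyme final amount 10 nM | medium = HEPES buffer, pH 7.5, plus ascorbate | also added = H3K9me3 peptide substrate, Fe(II), 2-oxoglutarate | dosing = single dose | times = 30 min demethylation and 1 h detection at room temperature | detection = LANCE TR-FRET | read-out basis = Fall in 671/618 emission ratio as inhibition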
# IDH1 mut inh: inhibitors of human IDH1 R132H. IDH1 R132H reductase, diaphorase/resazurin fluorescence, 60 min. AID 624101. O75874. inhibition, % at 10 µM. 0.18% of 70,000 active; in the data active = inhibition above about 34%; inconclusive = no clear call, values can overlap the other calls; inactive = below about 11%;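 note: 0% = DMSO and 100% = no enzyme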
# T cruzi growth-1: inhibitors of T. cruzi proliferation. inhibition, % at 8.34 µM. AID 624255. T. cruzi beta-gal in NIH3T3, GalScreen luminescence, 90 h. 5.9% of 77,000 active;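 active = mean inhibition above about 93%, with at least 55% of replicates each passing it, limit read from the data, passing the limit was not always enough; inconclusive = only one of those two conditions holds; inactive = neither condition holds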
# T cruzi growth-2: Trypanosoma cruzi proliferation inhibition. inhibition, % at 8.35 µM. 72% of 5,600 active. T. cruzi beta-gal in NIH3T3, GalScreen luminescence, 90 h. shares compounds with T cruzi growth-1;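 active = mean replicate inhibition above about 95% and at least 55% of replicates individually reaching it, limit read from the data; inconclusive = only one of the two criteria is met; inactive = neither criterion is met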
# T cruzi growth-3: blocks T. cruzi growth in NIH3T3 host cells. shares compounds with T cruzi growth-1. T. cruzi beta-gal in NIH3T3, GalScreen luminescence, 90 h. inhibition, % at 2.09 µM. 21% of 5,600 active. AID 651740;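 active = mean inhibition above about 95%, with at least 55% of replicates also reaching it, limit read from the data; inconclusive = meets just one of the two conditions; inactive = meets neither condition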;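 note: plate controls were neutral control median for no effect and positive control median for full effect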
# 3T3 cytotox: kills mouse NIH/3T3 fibroblasts; AID 651742; cytotoxicity (signal decrease), % at 8.35 µM; NIH/3T3 viability, CellTiter-Glo ATP luminescence, 90 h; 14% of 5,600 active; shares compounds with T cruzi growth-1;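 active = mean signal decrease across replicates above about 35% based on untreated-well scatter, with enough replicates individually passing, limit read from the data; inconclusive = no rule stated though some were filed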;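 note: 0% = median of neutral control wells and 100% = median of positive control wells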
# 3T3 cytotox 2: NIH/3T3 (mouse) viability loss; shares compounds with T cruzi growth-1; NIH/3T3 viability, CellTiter-Glo ATP luminescence, 90 h; inhibition, % at 24.9 µM; 56% of 5,600 active;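 active = mean loss of cell viability signal at or above a set limit, and enough replicates individually reaching it; inconclusive = meets only the mean limit or only the replicate share; inactive = meets neither condition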;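 note: 0% = median of neutral control wells and 100% = median of positive control wells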
# The depositor's hits bear a star; ? = inconclusive; · = not tested or not shown. Hits are enriched below; roughly 5.9% of the tested compounds scored in any of these assays.
SMILES,Pf Dd2 inh,KDM4C inh,IDH1 mut inh,T cruzi growth-1,T cruzi growth-2,T cruzi growth-3,3T3 cytotox,3T3 cytotox 2
CCCNC(=O)C[C@H]1C[C@H]2c3cc(NC(=O)CN(C)C)ccc3O[C@H]2[C@@H](CO)O1,27.8,0.1,-1.1,101.3*,7.4,-3.3,-4.7,3.3
Cc1ccc(S(=O)(=O)N(C)C[C@H]2OCCCC[C@H](C)Oc3ccc(NC(=O)NC4CCCCC4)cc3C(=O)N([C@@H](C)CO)C[C@@H]2C)cc1,?,-0.8,-0.7,73.6,·,·,·,·
COC(=O)c1ccccc1NC(=O)CSc1nc(-c2cccs2)cc(C(F)(F)F)c1C#N,·,·,0.3,·,·,·,·,·
C[C@H](CO)N1C[C@H](C)[C@@H](CN(C)C(=O)CN(C)C)Oc2cc(C#Cc3ccccc3)ccc2S1(=O)=O,-83.1*,-0.1,0.2,?,104.8*,62.2,1.8,103.7*
CCc1cc2c(SCC(=O)Nc3cccc(C)c3)ncnc2s1,·,·,-0.3,·,·,·,·,·
COc1ccc(NC(=O)CN(c2ccccc2F)S(C)(=O)=O)cc1Cl,·,·,-0.4,·,·,·,·,·
C[C@@H]1CCCCO[C@H](CN(C)C(=O)CCC(F)(F)F)[C@H](C)CN([C@H](C)CO)C(=O)c2cc(N(C)C)ccc2O1,·,-0.5,-1.0,37.8,·,·,·,·
CO[C@H]1CN(C)C(=O)c2ccc(NS(=O)(=O)c3cccc(F)c3)cc2OC[C@@H](C)N(Cc2cc(F)ccc2F)C[C@@H]1C,-7.2,-1.1,0.1,·,·,·,·,·
C[C@H]1CCCCO[C@H](CN(C)C(=O)Nc2ccc(F)cc2)[C@@H](C)CN([C@@H](C)CO)C(=O)c2cc(NC(=O)Nc3ccc(C(F)(F)F)cc3)ccc2O1,-57.4,-1.6,·,85.6,·,·,·,·
Cc1cccc(S(=O)(=O)N2C[C@@H](O)COC[C@@H]3O[C@@H](CC(=O)Nc4ccc(-c5ccccc5)cc4)CC[C@H]32)c1,-60.6,-1.0,·,72.3,·,·,·,·
COc1ccc(NC(=O)Nc2ccc3c(c2)C(=O)N([C@H](C)CO)C[C@H](C)[C@H](CN(C)Cc2ccc(C(F)(F)F)cc2)OCCCC[C@@H](C)O3)cc1,-25.2,-0.9,·,84.0,·,·,·,·
C[C@H]1CCCCO[C@H](CN(C)C(=O)C2CCCCC2)[C@@H](C)CN([C@@H](C)CO)C(=O)c2cc(NC(=O)Nc3cccc4ccccc34)ccc2O1,-75.5,-2.9,·,?,98.1*,103.6*,8.9,29.2
C[C@@H]1CN([C@H](C)CO)C(=O)Cc2cc(NS(=O)(=O)c3ccc(F)cc3)ccc2O[C@H]1CN(C)Cc1ccc(Cl)c(Cl)c1,10.4,0.6,0.3,70.7,·,·,·,·
OC[C@H]1Nc2ccc(-c3cccc(F)c3)cc2[C@@H]2[C@H]1CCN2Cc1ccncc1,-61.7,1.8,·,97.4*,101.5*,80.9,21.3,89.4*
O=C(C[C@@H]1CC[C@H]2[C@@H](COC[C@@H](O)CN2C(=O)c2ccncc2)O1)NCc1ccc(-c2ccccc2)cc1,-23.2,0.4,·,116.7*,11.9,14.8,0.9,18.7
O=C(Nc1ccc(C(F)(F)F)cc1)Nc1ccc2c(c1)[C@H]1C[C@@H](CC(=O)N3CCc4ccccc4C3)O[C@H](CO)[C@H]1O2,-49.0,-2.5,0.3,?,89.3,111.6*,31.0,39.5*
COc1cccc(S(=O)(=O)N2CCCCN3[C@H](CO)[C@@H](c4ccc(C#CC5CC5)cc4)[C@@H]3C2)c1,2.7,-1.2,·,?,107.3*,100.4*,11.0,22.1
C[C@H]1CN([C@@H](C)CO)S(=O)(=O)c2ccc(-c3ccncc3)cc2O[C@H]1CN(C)C(=O)Nc1ccc(F)cc1,-25.4,0.2,0.7,92.0,·,·,·,·
COc1ccc2c3c([nH]c2c1)[C@H](CO)N(CC1CC1)CC31CN(C(=O)c2ccc(F)cc2)C1,-62.4,-0.2,·,·,·,·,·,·
C[C@@H]1CN([C@@H](C)CO)S(=O)(=O)c2ccc(C#CCN(C)C)cc2O[C@H]1CN(C)C(=O)C1CCC1,-13.8,2.3,·,103.8*,108.0*,98.9*,-17.5,10.8
CCn1c(SCC(=O)Nc2cccc(Cl)c2Cl)nnc1-c1ccc([N+](=O)[O-])cc1,·,·,-0.1,·,·,·,·,·
C[C@@H]1CCCCO[C@@H](CN(C)CC2CC2)[C@H](C)CN([C@@H](C)CO)C(=O)c2cc(NC(=O)Nc3ccc(F)cc3)ccc2O1,-23.3,-0.2,4.9,102.7*,87.2,-45.3,-16.1,-21.4
